Measurements collected from several papers.
Each line is one published result; the experiments were not run side by side.
Cell line: A549
Effect on: cell growth or viability

SMILES	test	setting	measurement	result
CCCCCCCCCCCCCCCCCCOc1ccccc1CC(=O)OCC[N+](C)(C)C	SRB	10 µM	inhibition	88.5%
CCCn1cnc2ccc(-c3ccc(N4CCCC4=O)nc3)cc2c1=O	CCK-8	72 h	IC50	> 10 µM
Cc1cc(=O)oc2cc(OCCCCSC#N)ccc12	SRB		GI50	5 µM
COc1ccc(NC(=O)Nc2cccc(-c3cn(Cc4cccc(Cl)c4)nn3)c2)cc1	CCK-8	20 µM, 72 h	viability	141%
O=C(Nc1ccc(-c2cn(Cc3ccc(Br)cc3)nn2)cc1)Nc1ccccc1Br	CCK-8	50 µM, 72 h	viability	89%
COc1ccc(NC(=O)NCc2cn(Cc3ccccc3C)nn2)cc1	CCK-8	50 µM, 72 h	viability	68%
NCCC(=O)Nc1ccc(/N=c2\cc(-c3ccc4c(c3)OCO4)oc3ccccc23)cc1	CCK-8	1 µM	inhibition	-1.6%
Cc1ccccc1Cn1cc(-c2cccc(NC(=O)Nc3ccc(F)cc3)c2)nn1	CCK-8	50 µM, 72 h	viability	175%
C[C@H](N)C(=O)Nc1ccccc1/N=c1\cc(-c2ccc3c(c2)OCCO3)oc2c(N)cccc12	CCK-8	1 µM	inhibition	0.27%
CCCCCCCCCCCCCCCCCCOc1cccc(CC(=O)OCC[N+]2(C)CCCCC2)c1	SRB	10 µM	inhibition	9.38%
N[C@@H](CO)C(=O)Nc1ccccc1/N=c1\cc(-c2ccc3c(c2)OCO3)oc2ccccc12	CCK-8	1 µM	inhibition	-0.16%
C#CCn1cnc2ccc(-c3ccc(NC(=O)CCCC)nc3)cc2c1=O	CCK-8	72 h	IC50	> 10 µM
O=C(Nc1ccc(Cl)cc1)Nc1cccc(-c2cn(Cc3cccc(Br)c3)nn2)c1	CCK-8	50 µM, 72 h	viability	145%
C[C@H](N)C(=O)Nc1ccccc1/N=c1\cc(-c2ccc3c(c2)OCCO3)oc2cc(F)ccc12	CCK-8	1 µM	inhibition	-0.65%
CCCCCCCCCCCCCCCCCCOc1cccc(CC(=O)OCCC[N+](C)(C)C)c1	SRB	10 µM	inhibition	16.2%
CCCCNC(=O)Nc1ccc(-c2ccc3ncn(CCCC)c(=O)c3c2)cn1	CCK-8	72 h	IC50	1.39 µM
O=C(NCc1cn(Cc2cccc(Cl)c2)nn1)Nc1ccc(Cl)cc1	CCK-8	20 µM, 72 h	viability	76.7%
COc1ccc(NC(=O)Nc2cccc(-c3cn(Cc4ccc(Cl)cc4)nn3)c2)cc1	CCK-8	50 µM, 72 h	viability	270%
COc1ccc2/c(=N/c3ccccc3NC(=O)[C@@H](N)CO)cc(-c3ccc4c(c3)OCCO4)oc2c1	CCK-8	1 µM	inhibition	1.6%
CCCCC(=O)Nc1ccc(-c2ccc3ncn(CCC)c(=O)c3c2)cc1F	CCK-8	72 h	IC50	> 10 µM
CCCCCCCCCCCCCCCCCCOc1ccc(CC(=O)OCC[N+]2(C)CCCC2)cc1	SRB	10 µM	inhibition	2.78%

SMILES	test	setting	measurement	result
CCOc1ccc(C(=O)CC(SCc2ccc(Cl)cc2)C(=O)OC)cc1 (centres unmarked)	MTT	48 h	EC50	> 250 µM
O=C(Nc1ccc(Cl)cc1)Nc1ccc(-c2cn(Cc3ccc(Br)cc3)nn2)cc1	CCK-8	20 µM, 72 h	viability	69.1%
CCCCC(=O)Nc1ccc(-c2ccc3ncn(CC4CC4)c(=O)c3c2)cn1	CCK-8	72 h	IC50	0.42 µM
N#CSCc1cc(=O)oc2cc(O)ccc12	SRB		GI50	5.8 µM
CCCCCCCCCCCCCCCCCCOc1ccccc1CC(=O)OCC[N+]1(C)CCCCC1	SRB	10 µM	inhibition	57.8%
COc1ccc(NC(=O)NCc2cn(Cc3ccc(Cl)cc3)nn2)cc1	CCK-8	20 µM, 72 h	viability	71.9%
O=C(Nc1ccc(-c2cn(Cc3ccc(Cl)cc3)nn2)cc1)Nc1ccccc1Br	CCK-8	50 µM, 72 h	viability	107%
CCCn1cnc2ccc(-c3ccc(NC(=O)CNCC)nc3)cc2c1=O	CCK-8	72 h	IC50	3.42 µM
O=C(Nc1ccc(Cl)cc1)Nc1ccc(-c2cn(Cc3cccc(Cl)c3)nn2)cc1	CCK-8	20 µM, 72 h	viability	64.6%
CCCCCCCCCCCCCCCCCCOc1ccccc1CC(=O)OCCC[N+](C)(C)C	SRB	10 µM	inhibition	45.8%
O=C(NCc1cn(Cc2ccc(Br)cc2)nn1)Nc1ccc(Cl)cc1	CCK-8	20 µM, 72 h	viability	102%
COc1ccc(NC(=O)Nc2ccc(-c3cn(Cc4ccc(C)cc4)nn3)cc2)cc1	CCK-8	20 µM, 72 h	viability	67.9%
CC(C)(C)[C@H](N)C(=O)Nc1ccccc1/N=c1\cc(-c2ccc3c(c2)OCO3)oc2ccccc12	CCK-8	1 µM	inhibition	3.13%
O=C(NCc1cn(Cc2ccc(Br)cc2)nn1)Nc1ccccc1Br	CCK-8	20 µM, 72 h	viability	88.8%
COc1ccc(NC(=O)Nc2ccc(-c3cn(Cc4ccc(Cl)cc4)nn3)cc2)cc1	CCK-8	20 µM, 72 h	viability	102%
NCCCCC(=O)Nc1ccccc1/N=c1\cc(-c2ccc3c(c2)OCO3)oc2ccccc12	CCK-8	1 µM	inhibition	3.56%
CCCCC(=O)Nc1ccc(-c2ccc3ncn(CC)c(=O)c3c2)cn1	CCK-8	72 h	IC50	0.92 µM
O=C(Nc1ccc(Cl)cc1)Nc1cccc(-c2cn(Cc3cccc(Cl)c3)nn2)c1	CCK-8	50 µM, 72 h	viability	166%
CCCCC(=O)Nc1ccc(-c2ccc3ncn(CCCF)c(=O)c3c2)cn1	CCK-8	72 h	IC50	1.79 µM
Nc1nc2ccc(-c3c/c(=N\c4ccccc4NC(=O)C4CCNC4)c4ccccc4o3)cc2o1 (centres unmarked)	CCK-8	1 µM	inhibition	22.7%
